Data published in ChEMBL document CHEMBL1212762, “In vivo activity of ceftobiprole in murine skin infections due to Staphylococcus aureus and Pseudomonas aeruginosa” (Antimicrob Agents Chemother, 2010).

What was measured:
Pseudomonas aeruginosa [1] = assay: Antimicrobial activity against Pseudomonas aeruginosa OC 4354 infected in immunocompromized SKH1 mouse assessed as lesion volume at 100 mg/kg/day, sc measured after 48 hrs postinfection (reference value: 2195 mm3); assay type: functional; conditions: route subcutaneous
Pseudomonas aeruginosa [2] = assay: Antimicrobial activity against Pseudomonas aeruginosa OC 4351 assessed as inhibition of growth by broth microdilution method; assay type: functional
Staphylococcus aureus [3] = assay: Antimicrobial activity against methicillin-resistant Staphylococcus aureus OC 8525 infected immunocompetent SKH1 mouse assessed as lesion volume at 100 mg/kg/day, sc measured after 48 hrs postinfection (reference value: 1535 mm3); conditions: route subcutaneous
Zone of skin [4] = assay: fAUC (0-infinity) in immunocompetent SKH1 mouse skin at 50 mg/kg, sc; assay type: ADME, organism-based; parameters: dose 50 mg/kg, route subcutaneous; conditions: in vivo
Procedure, shortened: (§1)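 Female SKH1 hairless mice, immunocompetent or cyclophosphamide-neutropenic, infected s.c. with MRSA OC 8525 or P. aeruginosa OC 4354 on the Cytodex beads (left flank), sterile beads on the right. Single dose 24 h later: s.c. at the nape, or linezolid 50 mg/kg oral. Plasma and skin (DMSO homogenate) sampled over time, HPLC with diode array.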

Pseudomonas aeruginosa [5] = assay: Antimicrobial activity against Pseudomonas aeruginosa OC 4351 infected in immunocompromized SKH1 mouse assessed as log change in bacterial colony forming units at 25 mg/kg/day, sc; assay type: functional; conditions: route subcutaneous
Procedure, shortened: (§2)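 Female SKH1 hairless mice made neutropenic with ip cyclophosphamide (150 mg/kg 5 days and 100 mg/kg 1 day before infection). 0.2 ml s.c. Cytodex bead (0.1% vol/vol) inoculum in BHI: OC 4351 left flank, OC 4354 right flank. Drug s.c. at 1, 3, 25, 27 h postinfection. Killed at 48 h; skin homogenised in saline, plated on TSA 18 h 37°C; Δlog CFU/g versus inoculum. 5 mice/dose, run twice.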

Zone of skin [6] = assay: fCmax in Staphylococcus aureus infected […] SKH1 mouse skin at 50 mg/kg, sc; assay type: ADME, organism-based; parameters: dose 50 mg/kg, route subcutaneous; conditions: in vivo
Pseudomonas aeruginosa [7] = assay: Antimicrobial activity against Pseudomonas aeruginosa OC 4351 infected in immunocompromized SKH1 mouse assessed as log change in bacterial colony forming unit at 100 mg/kg/day, sc; assay type: functional; conditions: route subcutaneous; procedure, shortened: as §2
Plasma [8] = assay: fCmax in immunocompetent SKH1 mouse plasma at 12.5 mg/kg, sc; assay type: ADME, organism-based; parameters: dose 12.5 mg/kg, route subcutaneous; conditions: in vivo; procedure, shortened: as §1
[9] = Half life in immunocompetent SKH1 mouse plasma at 12.5 mg/kg, sc; assay type: ADME, organism-based; parameters: dose 12.5 mg/kg, route subcutaneous; procedure, shortened: as §1
[10] = fT>MIC in Pseudomonas aeruginosa OC 4351 infected sc dosed SKH1 mouse administered in 24 hrs dosing interval; assay type: functional
Zone of skin [11] = assay: fAUC (0-infinity) in Staphylococcus aureus infected immunocompromized SKH1 mouse skin at 50 mg/kg, sc; assay type: ADME, organism-based; parameters: dose 50 mg/kg, route subcutaneous; conditions: in vivo
Staphylococcus aureus [12] = assay: Antimicrobial activity against methicillin-resistant Staphylococcus aureus OC 8525 assessed as inhibition of growth by broth microdilution method; assay type: functional
Zone of skin [13] = assay: fCmax in Staphylococcus aureus infected immunocompetent SKH1 mouse skin at 50 mg/kg, sc; assay type: ADME, organism-based; parameters: dose 50 mg/kg, route subcutaneous; conditions: in vivo; procedure, shortened: as §1
[14] = Tmax in Staphylococcus aureus infected […] SKH1 mouse skin at 50 mg/kg, sc; assay type: ADME, organism-based, Zone of skin; parameters: dose 50 mg/kg, route subcutaneous
[15] = Tmax in immunocompetent SKH1 mouse plasma at 12.5 mg/kg, sc; assay type: ADME, organism-based; parameters: dose 12.5 mg/kg, route subcutaneous; procedure, shortened: as §1
Plasma [16] = assay: fAUC (0-infinity) in immunocompetent SKH1 mouse plasma at 12.5 mg/kg, sc; assay type: ADME, organism-based; parameters: dose 12.5 mg/kg, route subcutaneous; conditions: in vivo; procedure, shortened: as §1
Pseudomonas aeruginosa [17] = assay: Antimicrobial activity against Pseudomonas aeruginosa OC 4354 infected in immunocompromized SKH1 mouse assessed as log change in bacterial colony forming unit at 25 mg/kg/day, sc; assay type: functional; conditions: route subcutaneous; procedure, shortened: as §2
Staphylococcus aureus [18] = assay: Antimicrobial activity against methicillin-resistant Staphylococcus aureus OC 8525 infected in SKH1 mouse assessed as log change in bacterial colony forming unit per gram of skin tissue at 1.6 mg/kg/day, sc (reference value: 0.8 deltalog CFU); assay type: functional; conditions: route subcutaneous
Procedure, shortened: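 Female hairless immunocompetent SKH1 mice were anaesthetised and injected s.c. with 0.2 ml Cytodex bead inoculum (0.1% vol/vol beads in BHI; 6.7–7.0 log10 CFU/mouse): MSSA OC 4172 in the left flank, MRSA OC 8525 in the right. Drug was given at 1, 3, 25 and 27 h post-infection. At 48 h, flank lesions were excised, weighed and homogenised in saline, then plated on TSA (18 h, 37°C). The value is Δlog CFU/g versus the inoculum, from 5 mice/dose, run twice and pooled.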

Staphylococcus aureus [19] = assay: Antimicrobial activity against methicillin-susceptible Staphylococcus aureus Smith OC 4172 infected immunocompetent SKH1 mouse assessed as lesion volume at 25 mg/kg/day, sc measured after 48 hrs postinfection (reference value: 1181 mm3); conditions: route subcutaneous
Pseudomonas aeruginosa [20] = assay: Antimicrobial activity against Pseudomonas aeruginosa OC 4351 infected in immunocompromized SKH1 mouse assessed as lesion volume at 6.2 mg/kg/day, sc measured after 48 hrs postinfection (reference value: 2234 mm3); assay type: functional; conditions: route subcutaneous
Staphylococcus aureus [21] = assay: Antimicrobial activity against methicillin-susceptible Staphylococcus aureus Smith OC 4172 infected immunocompetent SKH1 mouse assessed as lesion volume at 100 mg/kg/day, sc measured after 48 hrs postinfection (reference value: 1181 mm3); conditions: route subcutaneous
Zone of skin [22] = assay: fCmax in immunocompromized SKH1 mouse skin at 50 mg/kg, sc; assay type: ADME, organism-based; parameters: dose 50 mg/kg, route subcutaneous; conditions: in vivo; procedure, shortened: as §1
Plasma [23] = assay: fCmax in immunocompetent SKH1 mouse plasma at 50 mg/kg, sc; assay type: ADME, organism-based; parameters: dose 50 mg/kg, route subcutaneous; conditions: in vivo; procedure, shortened: as §1
[24] = Half life in immunocompromized SKH1 mouse skin at 50 mg/kg, sc; assay type: ADME, organism-based, Zone of skin; parameters: dose 50 mg/kg, route subcutaneous; procedure, shortened: as §1
Pseudomonas aeruginosa [25] = assay: Antimicrobial activity against Pseudomonas aeruginosa OC 4354 infected in immunocompromized SKH1 mouse assessed as lesion volume at 1.6 mg/kg/day, sc measured after 48 hrs postinfection (reference value: 2195 mm3); assay type: functional; conditions: route subcutaneous
Plasma [26] = assay: fAUC (0-infinity) in immunocompromized SKH1 mouse plasma at 50 mg/kg, sc; assay type: ADME, organism-based; parameters: dose 50 mg/kg, route subcutaneous; conditions: in vivo; procedure, shortened: as §1
Pseudomonas aeruginosa [27] = assay: Antimicrobial activity against Pseudomonas aeruginosa OC 4354 assessed as inhibition of growth by broth microdilution method; assay type: functional
Staphylococcus aureus [28] = assay: Antimicrobial activity against methicillin-resistant Staphylococcus aureus OC 8525 infected immunocompetent SKH1 mouse assessed as lesion volume at 6.2 mg/kg/day, sc measured after 48 hrs postinfection (reference value: 1535 mm3); conditions: route subcutaneous
[29] = Half life in immunocompromized SKH1 mouse plasma at 50 mg/kg, sc; assay type: ADME, organism-based; parameters: dose 50 mg/kg, route subcutaneous
[30] = Tmax in immunocompetent SKH1 mouse skin at 50 mg/kg, sc; assay type: ADME, organism-based, Zone of skin; parameters: dose 50 mg/kg, route subcutaneous; procedure, shortened: as §1
[31] = Half life in immunocompetent SKH1 mouse skin at 50 mg/kg, sc; assay type: ADME, organism-based, Zone of skin; parameters: dose 50 mg/kg, route subcutaneous; procedure, shortened: as §1
Zone of skin [32] = assay: fAUC (0-infinity) in immunocompromized SKH1 mouse skin at 50 mg/kg, sc; assay type: ADME, organism-based; parameters: dose 50 mg/kg, route subcutaneous; conditions: in vivo; procedure, shortened: as §1
[33] = fT>MIC in Pseudomonas aeruginosa OC 4354 infected sc dosed SKH1 mouse administered in 24 hrs dosing interval; assay type: functional
Procedure, shortened: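 Plasma levels came from female hairless SKH1 mice given single s.c. doses at the nape 24 h after flank s.c. infection with Cytodex beads. S. aureus work used immunocompetent mice. P. aeruginosa work used mice made neutropenic with cyclophosphamide i.p., 150 mg/kg at day −5 and 100 mg/kg at day −1. Drug assayed by HPLC with diode-array detection. Noncompartmental analysis.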

Compound: Nc1nc(/C(=N/O)C(=O)N[C@@H]2C(=O)N3C(C(=O)O)=C(/C=C4\CCN([C@@H]5CCNC5)C4=O)CS[C@H]23)ns1 [CEFTOBIPROLE]
- Activity (Pseudomonas aeruginosa [1]): 373 mm3
- MIC (Pseudomonas aeruginosa [2]): 4 µg/mL
- Activity (Staphylococcus aureus [3]): 484 mm3
- fAUC (Zone of skin [4]): 668 µg·min/mL
- deltalog10CFU (Pseudomonas aeruginosa [5]): -0.9
- fCmax (Zone of skin [6]): 9 µg/g
- deltalog10CFU (Pseudomonas aeruginosa [7]): -1.1
- fCmax (Plasma [8]): 17 µg/mL
- half-life [9]: 17 min
- fT>MIC [10]: 9.1%
- fAUC (Zone of skin [11]): 704 µg·min/mL
- MIC (Staphylococcus aureus [12]): 1 µg/mL
- fCmax (Zone of skin [13]): 13 µg/g
- Tmax [14]: 15 min
- Tmax [15]: 7.5 min
- fAUC (Plasma [16]): 481 µg·min/mL
- deltalog10CFU (Pseudomonas aeruginosa [17]): -1.3
- deltalog10CFU (Staphylococcus aureus [18]): 0.3
- Activity (Staphylococcus aureus [19]): 640 mm3
- Activity (Pseudomonas aeruginosa [20]): 847 mm3
- Activity (Staphylococcus aureus [21]): 555 mm3
- fCmax (Zone of skin [22]): 17 µg/g
- fCmax (Plasma [23]): 66 µg/mL
- half-life [24]: 30 min
- Activity (Pseudomonas aeruginosa [25]): 1833 mm3
- fAUC (Plasma [26]): 2011 µg·min/mL
- MIC (Pseudomonas aeruginosa [27]): 4 µg/mL
- Activity (Staphylococcus aureus [28]): 896 mm3
- half-life [29]: 13 min
- Tmax [30]: 15 min
- half-life [31]: 19 min
- fAUC (Zone of skin [32]): 690 µg·min/mL
- fT>MIC [33]: 9.1%
